For 10 compounds, TDI and Ki results are on record in ChEMBL document CHEMBL1122088, “Synthesis of analogues of the carboxyl protease inhibitor pepstatin. Effect of structure in subsite P3 on inhibition of pepsin” (J Med Chem, 1982).

Activity calls are given as the source filed them. No cut-off for these calls is given here. Square brackets hold non-standard residues; d marks the D form. Peptide text beside a SMILES is read from it. * marks the point of attachment. Sta = CC(C)C[C@H](N)[C@@H](O)CC(=O)O; Isovaleryl = CC(C)CC(=O)*; NHIsopentyl = CC(C)CCN*

For orientation: Ki means a measure of affinity in units of concentration, obtained from inhibition or displacement. Low values mean a stronger hold on the target, high ones a looser hold on the target.

Experiment [1] deals with Pepsin A (Sus scrofa) (UniProt P00791). In words: The compound was tested for time dependent inhibition against carboxyl protease (pepsin); Yes.
For experiment [2], the target named is Pepsin A (Sus scrofa, UniProt P00791). Nature of the experiment: The compound was tested for inhibition of carboxyl protease (pepsin) inhibition. The procedure, abridged:
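Porcine pepsin was assayed spectrophotometrically with the heptapeptide substrate Phe-Gly-His-Phe(NO2)-Phe-Ala-Phe-OMe (Km 4.0×10^-5 M). Fractional velocity (Vi/V0) was plotted against inhibitor concentration to obtain IC50. IC50 was converted to Ki with Cha's equation, Ki = (IC50 − Et/2)(1 + S/Km)^-1, using total enzyme and substrate concentrations. Time-dependent inhibitors were preincubated with enzyme for 10 min, and steady-state velocities were used.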

Experiment [3] addresses Pepsin A (Sus scrofa) (UniProt P00791). In words: The compound was tested for time dependent inhibition against carboxyl protease (pepsin); No inhibition.

Pepsin A (Sus scrofa), sequence (P00791 60-385 limits assumed): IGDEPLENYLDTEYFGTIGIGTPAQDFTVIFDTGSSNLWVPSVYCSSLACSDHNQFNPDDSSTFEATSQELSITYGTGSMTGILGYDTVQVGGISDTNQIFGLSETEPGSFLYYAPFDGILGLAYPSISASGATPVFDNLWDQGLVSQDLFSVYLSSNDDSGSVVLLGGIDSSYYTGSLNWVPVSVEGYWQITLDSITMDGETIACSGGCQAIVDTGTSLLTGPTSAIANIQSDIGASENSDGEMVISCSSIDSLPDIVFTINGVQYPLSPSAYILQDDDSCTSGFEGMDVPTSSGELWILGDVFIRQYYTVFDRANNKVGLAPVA
Pepsin A, sequence (P00791 whole entry): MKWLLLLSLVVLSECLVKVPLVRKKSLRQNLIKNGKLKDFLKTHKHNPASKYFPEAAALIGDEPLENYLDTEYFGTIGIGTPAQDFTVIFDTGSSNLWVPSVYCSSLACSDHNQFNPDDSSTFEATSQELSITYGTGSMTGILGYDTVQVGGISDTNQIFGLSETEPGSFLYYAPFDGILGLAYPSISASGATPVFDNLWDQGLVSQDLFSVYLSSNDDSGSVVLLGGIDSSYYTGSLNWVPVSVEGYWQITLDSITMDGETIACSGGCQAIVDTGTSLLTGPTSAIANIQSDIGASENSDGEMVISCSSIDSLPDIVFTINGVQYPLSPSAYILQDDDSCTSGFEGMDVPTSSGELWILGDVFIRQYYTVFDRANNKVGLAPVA

Take `CC(C)CCNC(=O)[C@H](C)NC(=O)C[C@H](O)[C@H](CC(C)C)NC(=O)[C@@H](NC(=O)C(C)C)C(C)C`: the TDI result in experiment [1] was “Active”. This compound showed a Ki in experiment [2] of 1.6 nM.
For `CC(C)CCNC(=O)[C@H](C)NC(=O)C[C@H](O)[C@H](CC(C)C)NC(=O)[C@@H](NC(=O)[C@@H](NC(=O)CC(C)C)C(C)C)C(C)C` (Isovaleryl-VV[Sta]A-NHIsopentyl) the same measures were “Active” and around 0.1 nM.
In the case of `CC(C)CCNC(=O)[C@H](C)NC(=O)C[C@H](O)[C@H](CC(C)C)NC(=O)[C@@H](NC(=O)CC(C)(C)C)C(C)C`, the TDI result in experiment [3] was “inactive”. Also, in experiment [2], affinity was put at a Ki of 7.5 nM.
Regarding `CCC(CC)C(=O)N[C@H](C(=O)N[C@@H](CC(C)C)[C@@H](O)CC(=O)N[C@@H](C)C(=O)NCCC(C)C)C(C)C`, the TDI entry in experiment [1] was “Active”. Also, the inhibition constant (Ki) in experiment [2] came out at 0.18 nM.
For the compound `CC(C)CCNC(=O)[C@H](C)NC(=O)C[C@H](O)[C@H](CC(C)C)NC(=O)[C@@H](NC(=O)OC(C)C)C(C)C`, the TDI entry in experiment [3] was “inactive”. Besides, in experiment [2], the inhibition constant Ki stood at 8.6 nM.
For the compound `CC(C)CCNC(=O)[C@H](C)NC(=O)C[C@H](O)[C@H](CC(C)C)NC(=O)[C@@H](NC(=O)[C@@H](NC(=O)OC(C)(C)C)C(C)C)C(C)C`, the TDI entry in experiment [1] was “Active”. Moreover, in experiment [2], the Ki was around 6 nM.
On the same counts, the results for `CC(C)CCNC(=O)[C@H](C)NC(=O)C[C@H](O)[C@H](CC(C)C)NC(=O)[C@@H](NC(=O)CC(C)C)C(C)C` are “Active” and 2.9 nM.
Regarding `CC(C)CCNC(=O)[C@H](C)NC(=O)C[C@H](O)[C@H](CC(C)C)NC(=O)[C@@H](NC(=O)OC(C)(C)C)C(C)C`, the TDI entry in experiment [3] was “inactive”. The compound further gave a Ki in experiment [2] of 170 nM.
`CC(C)CCNC(=O)[C@H](C)NC(=O)C[C@H](O)[C@H](CC(C)C)NC(=O)[C@@H](NC(=O)[C@H](NC(=O)OC(C)(C)C)C(C)C)C(C)C`: the TDI result in experiment [1] is “Active”. Moreover, the affinity in experiment [2], expressed as Ki, was 11 nM.
Turning to `CCC(C)C(=O)N[C@H](C(=O)N[C@@H](CC(C)C)[C@@H](O)CC(=O)N[C@@H](C)C(=O)NCCC(C)C)C(C)C` (stereo not given in full), the TDI entry in experiment [1] was “Active”. The Ki in experiment [2] was determined as 0.31 nM.
